This note sets out measurements from ChEMBL document CHEMBL4393676, “Design, Synthesis, and Preclinical Characterization of Selective Factor D Inhibitors Targeting the Alternative Complement Pathway” (J Med Chem, 2019).

Data set [1] in a line: Clearance in C57BL/6 mouse at 1 mg/kg, iv or 10 mg/kg, po administered via gavage by HPLC-MS/MS analysis. In kind it is ADME, organism-based. Particulars: in vivo.
Data set [2] can be described thus: Oral bioavailability in C57BL/6 mouse 10 mg/kg by HPLC-MS/MS analysis. In kind it is ADME, organism-based. As to conditions: in vivo; for bioavailability: C57BL/6, mouse.
Data set [3] in a line: Cmax in C57BL/6 mouse at 10 mg/kg, po administered via gavage by HPLC-MS/MS analysis. Particulars: in vivo. In kind it is ADME, organism-based. Also on record: dose 10 mg/kg, route oral.
Data set [4] can be described thus: AUC (0 to 7 hrs) in C57BL/6 mouse at 1 mg/kg, iv by HPLC-MS/MS analysis. It is filed as ADME, organism-based. Also on record: dose 1 mg/kg, time < 7 hr, route intravenous. As to conditions: in vivo; for AUC(0-t) at 7 h: C57BL/6, mouse.
Data set [5] is described as follows: Volume of distribution at steady state in C57BL/6 mouse at 1 mg/kg, iv or 10 mg/kg, po administered via gavage by HPLC-MS/MS analysis. It is filed as ADME, organism-based. As to conditions: in vivo, read-out: Vdss.
A short description of data set [6]: Elimination half life in C57BL/6 mouse at 1 mg/kg, iv by HPLC-MS/MS analysis. It is filed as ADME, organism-based. As to conditions: in vivo, read-out: beta t1/2 (converted).
Data set [7] concerns Mus musculus. The experiment in a line: Suppression of LPS-induced alternative complementation pathway in human FD knock-in C57BL/6 mouse assessed as reduction in plasma Ba level treated via oral gavage […] prior to LPS stimulation and measured up to 24 hrs post-dose. In kind it is functional, organism-based.
The nature of data set [8]: AUC (0 to 7 hrs) in C57BL/6 mouse at 10 mg/kg, po administered via gavage by HPLC-MS/MS analysis. Also on record: time < 7 hr, dose 10 mg/kg, route oral. In kind it is ADME, organism-based. Particulars: in vivo; for AUC(0-t) at 7 h: C57BL/6, mouse.
Data set [9] can be described thus: Dose normalized AUC in Brown Norway rat plasma at 10 mg/kg, po administered via gavage by HPLC-MS/MS analysis. In kind it is ADME, organism-based. Particulars: in vivo. Put shortly:
(§1)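 Three-month-old Brown Norway rats given single 10 mg/kg oral gavage, suspension in 0.5% HPMC/0.1% Tween 80. Plasma and both eyes' retina and posterior eye cup (RPE/choroid plus posterior sclera) taken from 2 rats per time at 0.25, 0.5, 1, 3, 6, 24 h; tissues homogenized in PBS with 10% acetonitrile, supernatants by HPLC-MS/MS. AUC dose normalized.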

A short description of data set [10]: Dose normalized AUC in Brown Norway rat posterior eye cup at 10 mg/kg, po administered via gavage by HPLC-MS/MS analysis. In kind it is ADME, organism-based. Particulars: in vivo. Put shortly: as §1
Data set [11] is described as follows: Dose normalized AUC in Brown Norway rat retina at 10 mg/kg, po administered via gavage by HPLC-MS/MS analysis. It is filed as ADME, organism-based. Particulars: in vivo. Put shortly: as §1
Data set [12] can be described thus: Plasma concentration in Brown Norway rat at 10 mg/kg, po administered via gavage measured at 24 hrs post dose by HPLC-MS/MS analysis. It is filed as ADME, organism-based. The gist of the method:
as §1

Data set [13] in a line: Drug level in Brown Norway rat posterior eye cup at 10 mg/kg, po administered via gavage measured at 24 hrs post dose by HPLC-MS/MS analysis. In kind it is ADME, organism-based. As to conditions: read-out: Drug uptake. Put shortly: as §1
Data set [14] is described as follows: Drug level in Brown Norway rat retina at 10 mg/kg, po administered via gavage measured at 24 hrs post dose by HPLC-MS/MS analysis. It is filed as ADME, organism-based. Particulars: in vivo, BLD = below limit of detection. The gist of the method: as §1
Data set [15] in a line: Time at which posterior eye cup concentration stays above in vitro IC50 for inhibition of FD-mediated alternative complementation pathway in 50% human whole blood in Brown Norway rat at 10 mg/kg, po. In kind it is organism-based. As to conditions: in vivo. Put shortly:
as §1

Data set [16] deals with Mus musculus. The experiment in a line: Suppression of intravitreal injection-activated alternative complementation pathway in human FD knock-in C57BL/6 mouse model of local ocular injury assessed as reduction in ocular Ba level treated via oral gavage 2 hrs prior to intravitreal injection and measured after 4 hrs by Western blot analysis. In kind it is functional, organism-based. The gist of the method:
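Human FD knock-in mice dosed by oral gavage (3 or 10 mg/kg) at time 0; 2 h later anesthetized and injected intravitreally with 1 µL sterile PBS. Eyes taken 4 h after injection; lysates analysed for Ba by Western blot, relative to vehicle, mean ± SEM.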

Data set [17] is described as follows: Clearance in Beagle dog at 1 mg/kg, iv or 10 mg/kg, po administered via gavage by HPLC-MS/MS analysis. It is filed as ADME, organism-based, Canis lupus familiaris. As to conditions: in vivo. Put shortly:
(§2)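 Beagle dogs, n=3 per route: IV 1 mg/kg in 2% 1N HCl, 20% PEG 300, 50% of 20% solutol in PBS; PO gavage 10 mg/kg as solution in 20% PEG 300, 10% solutol HS15, 70% citrate buffer pH 3. Blood at 5 min (IV), 15 min, 0.5, 1, 2, 4, 7, 24 h; HPLC-MS/MS (ESI positive); non-compartmental analysis; mean ± SD.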

The nature of data set [18]: Volume of distribution at steady state in Beagle dog at 1 mg/kg, iv or 10 mg/kg, po administered via gavage by HPLC-MS/MS analysis. In kind it is ADME, organism-based, Canis lupus familiaris. Particulars: in vivo, read-out: Vdss. Put shortly:
as §2

Data set [19] in a line: Half life in Beagle dog at 1 mg/kg, iv or 10 mg/kg, po administered via gavage by HPLC-MS/MS analysis. In kind it is ADME, organism-based, Canis lupus familiaris. As to conditions: in vivo. The gist of the method:
as §2

Data set [20] can be described thus: AUClast in Beagle dog at 10 mg/kg, po administered via gavage by HPLC-MS/MS analysis. Set-up: dose 10 mg/kg, time 0 - last, route oral. In kind it is ADME, organism-based, Canis lupus familiaris. As to conditions: in vivo. Put shortly: as §2
The nature of data set [21]: Cmax in Beagle dog at 10 mg/kg, po administered via gavage by HPLC-MS/MS analysis. It is filed as ADME, organism-based, Canis lupus familiaris. Set-up: dose 10 mg/kg, route oral. As to conditions: in vivo. Put shortly:
as §2

Data set [22] in a line: Tmax in Beagle dog at 10 mg/kg, po administered via gavage by HPLC-MS/MS analysis. In kind it is ADME, organism-based, Canis lupus familiaris. Particulars: in vivo. The gist of the method:
as §2

Data set [23] is described as follows: Oral bioavailability in Beagle dog at 10 mg/kg administered via gavage by HPLC-MS/MS analysis. In kind it is ADME, organism-based, Canis lupus familiaris. Particulars: in vivo. Put shortly: as §2
Data set [24] can be described thus: Solubility of the compound at pH 6.8. It is filed as physicochemical. Particulars: buffer.
Data set [25] addresses Coagulation factor XI (Homo sapiens, UniProt P03951). Briefly: Inhibition of F11a (unknown origin).
In data set [26] the target is Tryptase beta-2 (Homo sapiens, UniProt P20231). The experiment in a line: Inhibition of tryptase-beta2 (unknown origin).

≈ marks a conversion by molar mass, not a printed value.

In the case of `N[C@H](CO)c1cccc(-c2cccc(COc3ccccc3CC(=O)O)c2)c1`, the clearance amounted to 0.156 L/h/kg in data set [1] and 0.228 L/h/kg in data set [17]. In addition, the bioavailability was found to be 83% in data set [2] and 70% in data set [23]. Further, the results for the Cmax in data set [3] and in [21] were 31 µM and 16.5 µM, respectively. In addition, the figures for the AUC(0-t) at 7 h in data set [4] and in data set [8] were 16.1 µM·h and 125 µM·h, respectively. The Vd stood at 0.3 L/kg in data set [5] and 0.8 L/kg in data set [18]. Further, the values for the half-life in [6] and in [19] were 1.6 h and 3.8 h, respectively. The Activity entry in data set [7] and in data set [16] was “Dose-dependent effect” throughout. Also, the values for the AUC/dose in data set [9], in data set [10] and in data set [11] were 2300 nM·h, 1160 nM·h and 8 nM·h, respectively. Moreover, the results for the concentration at 24 h in data set [12] and in data set [13] were 0.034 µM and 0.29 µM, respectively. Besides, in data set [14], the Drug uptake entry is listed as “Bld”. Besides, the Time in data set [15] was more than 24 h. Moreover, the area under the curve AUC(0-t) in [20] is 85 µM·h. For the same molecule, in data set [22], the Tmax came out at 0.8 h.
As for `NCc1cccc(-c2cccc(C(=O)Nc3ccccc3CC(=O)O)c2)c1`, the clearance in data set [1] was 1.32 L/h/kg. The same molecule returned a solubility in [24] of 220 µM (≈ 79.3 µg/mL). The molecule further had a bioavailability in data set [2] of 10%. Moreover, the IC50 in data set [25] turned out to be 2.8 µM; in [26], 2.3 µM.
For the molecule `N[C@H](CO)c1cccc(-c2cc(Br)cc(COc3ccccc3CC(=O)O)c2)c1`, in data set [1], the clearance worked out at 0.042 L/h/kg. For the same molecule, the F in data set [2] (mouse) was determined as 25%. Moreover, the Cmax in [3] worked out at 26 µM. Also, the AUC in [4] (mouse, 7 h) was found to be 48.7 µM·h; in data set [8] (mouse, 7 h) it was 11.6 µM·h. Moreover, in data set [5], the Vd was 0.1 L/kg. In addition, the half-life in [6] was 2.5 h.
For the molecule `NCc1cccc(-c2cccc(COc3ccccc3CC(=O)O)c2)c1`, in [1], the clearance amounted to 0.84 L/h/kg. In [2], this molecule had a bioavailability of 100%.
In the case of `N[C@H](CCO)c1cccc(-c2cccc(COc3ccccc3CC(=O)O)c2)c1`, the clearance in data set [1] was 0.522 L/h/kg. The bioavailability in data set [2] is 39%. This molecule returned a Cmax in data set [3] of 10.7 µM. For the same molecule, the area under the curve AUC(0-t) at 7 h in data set [4] was 4.97 µM·h; in data set [8], 19.5 µM·h. For the same molecule, the Vd in data set [5] came out at 0.3 L/kg. Moreover, the half-life in data set [6] is 1.3 h.

In general, bioavailability refers to dose-corrected exposure relative to a reference, in per cent. Higher therefore signals much systemic uptake. What is called Cmax is the highest concentration seen after dosing. What is called AUC(0-t) is exposure summed from dosing to a finite time, without extrapolation to infinity. A high value points to high exposure. What is called Tmax is the time from dosing to the highest level. As a reminder, the solubility is the concentration that dissolves in the medium under given conditions. A high value points to a readily soluble substance. The term IC50 denotes the midpoint of a concentration-inhibition curve. A higher IC50 goes with lower potency. The AUC is concentration integrated over time.
